Data on six compounds can be found in ChEMBL document CHEMBL1155883, “5-Alkyl-6-benzyl-2-(2-oxo-2-phenylethylsulfanyl)pyrimidin-4(3H)-ones, a series of anti-HIV-1 agents of the dihydro-alkoxy-benzyl-oxopyrimidine family with peculiar structure-activity relationship profile” (J Med Chem, 2008).

By EC50 is commonly meant the midpoint of the concentration-response curve. In general, CC50 refers to the concentration giving 50% cytotoxicity. Lower therefore signals greater toxicity to the cells.

Where only a bound is given, the exact number is not on record here.

Data set [1] concerns Human immunodeficiency virus 1. Put plainly: Resistance index, ratio of EC50 for drug-resistant HIV1 isolate with reverse transcriptase Y181C mutation to EC50 for wild type HIV1 NL4-3. In kind it is functional. In short, it runs like this:
(§1)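 Fold resistance is the EC50 against the K103N, Y181C or Y188L mutant strain divided by the EC50 against wt NL4-3. Each EC50 is from MT-4 cells infected in the presence of different drug concentrations, with viability read by MTT at day 5 postinfection.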

Data set [2] concerns Human immunodeficiency virus type 1 reverse transcriptase (Human immunodeficiency virus 1), Q72547 [K103N].
Data set [3] relates to Human immunodeficiency virus type 1 reverse transcriptase (Human immunodeficiency virus 1), Q72547 [Y181I].
In data set [4] the test system is Human immunodeficiency virus type 1 reverse transcriptase (Human immunodeficiency virus 1), Q72547 [L100I].
The subject of data set [5] is Human immunodeficiency virus 1. The data set can be described thus: Antiviral activity against HIV1 isolates with reverse transcriptase Y181C mutation in human MT4 cells assessed as inhibition of virus-induced cytopathogenicity by MTT assay. In kind it is functional, organism-based. The following applies: Human immunodeficiency virus 1, MT4. In short, it runs like this: (§2)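 MT-4 lymphoid cells infected with HIV-1 carrying RT K103N, Y181C or Y188L, in the presence of different drug concentrations. Viable cells counted at day 5 postinfection by MTT colorimetric assay. EC50 is the concentration that inhibits 50% of the HIV-induced cytopathic effect.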

Data set [6] can be described thus: Cytotoxicity against human MT4 cells by MTT assay. In kind it is cell-based. Summed up:
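Mock-infected MT-4 cells were exposed to a range of compound concentrations. Viability was read by MTT at day 5. CC50 is the concentration that kills 50% of uninfected cells. The top concentration was limited by compound precipitation in culture medium. Means ± SD from at least two or three experiments.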
A general note: Tetrazolium assays rely on reduction of a dye to a coloured formazan, in cell work by metabolically active cells.

Data set [7] concerns Human immunodeficiency virus 1. Put plainly: Resistance index, ratio of ID50 for reverse transcriptase L100I mutant to IC50 for wild-type HIV1 reverse transcriptase. In short, it runs like this: (§3)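 Recombinant wt and K103N, L100I or Y181I HIV-1 RT (>95% pure), 2-4 nM. RNA-dependent DNA polymerase assay on 0.5 µg poly(rA)/oligo(dT) 10:1 (0.3 µM 3'-OH ends) with 10 µM [3H]-dTTP and 8% final DMSO. Aliquots taken every 2 min. Inhibitor range 0.2-5× ID50, fitted to a noncompetitive model. Fold resistance is mutant ID50 divided by wt ID50.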

Data set [8] is described as follows: Selectivity index, ratio of CC50 for human MT4 cells to EC50 for HIV1 NL4-3. In kind it is toxicity, cell-based. As to conditions: read-out: Ratio CC50/EC50. Summed up:
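Computed as CC50/EC50. CC50 comes from MTT viability of mock-infected MT-4 cells and EC50 from MTT protection of NL4-3-infected MT-4 cells, both read at day 5.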

Data set [9] relates to Human immunodeficiency virus 1. Put plainly: Antiviral activity against HIV1 NL4-3 in human MT4 cells assessed as inhibition of virus-induced cytopathogenicity by MTT assay. In kind it is functional, organism-based. The following applies: Human immunodeficiency virus 1, NL4-3, MT4. Summed up:
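MT-4 lymphoid cells infected with wild-type HIV-1 NL4-3 in the presence of a range of compound concentrations. Viable cells were counted by MTT colorimetric read-out at day 5 post-infection. EC50 is the concentration giving 50% protection from virus-induced cytopathic effect. Means ± SD from at least two or three experiments.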
Background: Damage to the host cells serves as the signal in cytopathic effect assays.

The subject of data set [10] is Human immunodeficiency virus 1. The data set can be described thus: Antiviral activity against HIV1 isolates with reverse transcriptase Y188L mutation in human MT4 cells assessed as inhibition of virus-induced cytopathogenicity by MTT assay. It is filed as functional, organism-based. The following applies: Human immunodeficiency virus 1, MT4. In short, it runs like this: as §2

Data set [11] concerns Human immunodeficiency virus 1. Put plainly: Resistance index, ratio of EC50 for drug-resistant HIV1 isolate with reverse transcriptase Y188L mutation to EC50 for wild type HIV1 NL4-3. It is filed as functional. In short, it runs like this: as §1
For data set [12], the system named is Human immunodeficiency virus 1. The data set can be described thus: Resistance index, ratio of EC50 for drug-resistant HIV1 isolate with reverse transcriptase K103N mutation to EC50 for wild type HIV1 NL4-3. It is filed as functional. Summed up: as §1
In data set [13] the test system is Human immunodeficiency virus 1. The data set can be described thus: Resistance index, ratio of ID50 for reverse transcriptase K103N mutant to IC50 for wild-type HIV1 sreverse transcriptase. In short, it runs like this: as §3
The test system of data set [14] is Human immunodeficiency virus 1. Put plainly: Antiviral activity against HIV1 isolates with reverse transcriptase K103N mutation in human MT4 cells assessed as inhibition of virus-induced cytopathogenicity by MTT assay. It is filed as functional, organism-based. As to conditions: Human immunodeficiency virus 1, MT4. Summed up:
as §2

Data set [15] addresses Human immunodeficiency virus type 1 reverse transcriptase (Human immunodeficiency virus 1) (UniProt Q72547).
The subject of data set [16] is Human immunodeficiency virus 1. The data set can be described thus: Resistance index, ratio of ID50 for reverse transcriptase Y181I mutant to IC50 for wild-type HIV1 reverse transcriptase. Summed up:
as §3

On to `CC(C)c1c(Cc2c(F)cccc2Cl)nc(SCC(=O)c2ccccc2)[nH]c1=O`, for which the “Ratio EC50” value in data set [1] is recorded as 42; in [11], 1540; in data set [12], 658. Also, the ID50 in [2] is 4.5 µM; in data set [3] it was over 40 µM; in data set [4] it was 1.3 µM; in data set [15] it was 0.001 µM. Further, the EC50 was 0.21 µM in data set [5], 0.005 µM in data set [9], 7.7 µM in data set [10] and 3.29 µM in [14]. This compound had a CC50 in data set [6] of over 12 µM. The Ratio is 1300 in [7] and 4500 in data set [13]. For the same compound, in [8], the selectivity ratio was over 2400.
Regarding `CCc1c(Cc2c(F)cccc2Cl)nc(SCC(=O)c2ccccc2)[nH]c1=O`, the figures for the “Ratio EC50” value in [1], in data set [11] and in [12] were 32, 782 and 100, respectively. The ID50 was over 40 µM in [2], over 40 µM in data set [3], 9.7 µM in [4] and 0.008 µM in data set [15]. Also, the EC50 in [5] was 0.39 µM; in [9], 0.012 µM; in data set [10], 9.38 µM; in [14], 1.2 µM. Also, in data set [6], the cytotoxic concentration (CC50) was over 12 µM. Further, in data set [7], the Ratio was determined as 1210. The selectivity ratio in data set [8] was over 1000.
Turning to `CC(C)c1c(Cc2c(Cl)cccc2Cl)nc(SCC(=O)c2ccccc2)[nH]c1=O`, the “Ratio EC50” value in [1] is on record as 27; in [11], 1375; in data set [12] it was 1275. Also, the ID50 in data set [2] turned out to be 27.7 µM; in data set [3], 16.8 µM; in data set [4] it was 10.1 µM; in [15], 0.031 µM. Also, the EC50 in data set [5] was found to be 0.11 µM; in data set [9], 0.004 µM; in data set [10], 5.5 µM; in [14], 5.1 µM. In addition, the 50% cytotoxic concentration (CC50) in [6] was over 56 µM. Moreover, the Ratio in data set [7] is 326; in data set [13], 894; in [16], 542. Moreover, the selectivity ratio in [8] is over 14000.
Consider `CCc1c(Cc2c(Cl)cccc2Cl)nc(SCC(=O)c2ccccc2)[nH]c1=O`, for which the entries for the “Ratio EC50” value in data set [1], in data set [11] and in data set [12] were 7, 714 and 171, respectively. Further, the ID50 in data set [2] came out at 1.88 µM; in [3], 0.33 µM; in data set [4], 3.54 µM; in [15], 0.071 µM. The EC50 was found to be 0.046 µM in data set [5], 0.007 µM in [9], 5 µM in data set [10] and 1.2 µM in data set [14]. This compound had a half-maximal cytotoxic concentration (CC50) in [6] of over 52 µM. In addition, the Ratio in data set [7] amounted to 50; in data set [13], 26; in data set [16] it was 5. Besides, the selectivity ratio in [8] is over 7430.
Consider `Cc1c(Cc2c(Cl)cccc2Cl)nc(SCC(=O)c2ccccc2)[nH]c1=O`, for which the “Ratio EC50” value in [1] was determined as 13; in data set [11], 232; in data set [12] it was 100. The ID50 in data set [2] was found to be 12 µM; in [3], 1.38 µM; in data set [4] it was 7.8 µM; in data set [15], 0.23 µM. The EC50 in data set [5] came to 0.48 µM; in data set [9], 0.038 µM; in data set [10], 8.82 µM; in data set [14], 3.79 µM. In data set [6], the 50% cytotoxic concentration (CC50) is over 60 µM. In addition, the Ratio in [7] worked out at 34; in [13] it was 53; in data set [16] it was 6. In [8], the selectivity ratio was over 1580.
As to `CCc1c(Cc2c(Cl)cccc2Cl)nc(SCC(=O)c2ccc(F)cc2)[nH]c1=O`, the “Ratio EC50” value turned out to be 70 in [1], 5186 in [11] and 671 in data set [12]. In addition, the ID50 in [2] was 1.79 µM; in data set [3], 0.24 µM; in data set [4] it was 1.82 µM; in [15] it was 0.042 µM. Besides, the EC50 was found to be 0.49 µM in data set [5], 0.007 µM in data set [9], 36.3 µM in data set [10] and 4.7 µM in data set [14]. In data set [6], this compound showed a CC50 of over 55 µM. Further, the Ratio in data set [7] stood at 43; in data set [13], 43; in data set [16] it was 6. In [8], the selectivity ratio is over 7860.
